Legend:
[1] = molecular target: Telomerase reverse transcriptase (Homo sapiens, UniProt O14746); test: Inhibitory activity against human telomerase
Outline: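 Modified TRAP assay with extract protein (0.04 μg) from exponentially growing A2780 cells. The enzyme was heat-inactivated at 80 °C, then CX primer was added and 31 PCR cycles were run. Products were quantified by gel phosphorimaging or filter scintillation counting. Agents were first screened against Taq polymerase at 1–50 μM.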

[2] = Cytotoxicity against ovarian carcinoma A2780 cell lines; format: functional, cell-based; details: Homo sapiens
Outline: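 SRB assay. Cells were seeded at 3000–6000 per well and attached overnight. Salts dissolved in water at 500 μM were added in quadruplicate at 0.05, 0.25, 1, 5 and 25 μM final for 96 h. Cells were then fixed with cold 10% TCA and stained with 0.4% SRB. A540 was expressed as % of untreated control, and IC50 was derived.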

[3] = […]; format: functional, cell-based; details: Homo sapiens, A-431
Nucleic Acid = test: (§1) Affinity constant for binding to duplex DNA; format: functional, Homo sapiens
Homo sapiens [4] = organism: Homo sapiens; test: Affinity constant for binding to human 22-mer quadruplex; format: functional
Homo sapiens [5] = organism: Homo sapiens; test: as §1; format: functional, organism-based

Sequence of Telomerase reverse transcriptase (O14746 whole entry): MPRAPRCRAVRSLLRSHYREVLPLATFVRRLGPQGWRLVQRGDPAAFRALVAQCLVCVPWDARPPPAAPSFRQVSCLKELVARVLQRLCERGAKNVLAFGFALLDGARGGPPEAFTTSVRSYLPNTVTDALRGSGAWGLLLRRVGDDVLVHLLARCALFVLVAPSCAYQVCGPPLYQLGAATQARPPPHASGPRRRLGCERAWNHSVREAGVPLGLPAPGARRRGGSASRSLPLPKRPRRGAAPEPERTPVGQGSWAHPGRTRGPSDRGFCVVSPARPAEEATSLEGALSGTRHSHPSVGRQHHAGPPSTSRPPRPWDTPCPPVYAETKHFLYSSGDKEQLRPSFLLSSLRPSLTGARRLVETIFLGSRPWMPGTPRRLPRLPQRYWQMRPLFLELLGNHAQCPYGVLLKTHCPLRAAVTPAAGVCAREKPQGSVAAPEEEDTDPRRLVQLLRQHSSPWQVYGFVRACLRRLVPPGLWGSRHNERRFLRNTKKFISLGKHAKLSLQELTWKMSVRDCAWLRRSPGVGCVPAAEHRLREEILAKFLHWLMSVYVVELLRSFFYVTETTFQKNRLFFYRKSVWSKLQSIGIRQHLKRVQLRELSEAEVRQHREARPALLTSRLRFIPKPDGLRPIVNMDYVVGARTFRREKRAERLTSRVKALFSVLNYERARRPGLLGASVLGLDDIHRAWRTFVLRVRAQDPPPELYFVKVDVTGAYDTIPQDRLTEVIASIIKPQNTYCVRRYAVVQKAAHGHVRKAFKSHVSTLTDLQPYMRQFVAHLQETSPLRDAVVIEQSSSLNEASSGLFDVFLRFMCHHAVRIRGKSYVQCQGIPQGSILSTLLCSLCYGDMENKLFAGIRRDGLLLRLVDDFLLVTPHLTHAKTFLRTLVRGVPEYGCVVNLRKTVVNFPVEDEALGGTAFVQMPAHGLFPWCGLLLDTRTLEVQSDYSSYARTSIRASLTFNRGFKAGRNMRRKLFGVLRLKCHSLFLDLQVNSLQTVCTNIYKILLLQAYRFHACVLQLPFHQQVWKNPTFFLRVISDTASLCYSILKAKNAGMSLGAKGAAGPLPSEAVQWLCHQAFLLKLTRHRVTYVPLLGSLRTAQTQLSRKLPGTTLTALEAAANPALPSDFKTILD

CN(C)c1ccc(Nc2c3ccc(NC(=O)CCN4CCCC4)cc3nc3ccc(NC(=O)CCN4CCCC4)cc23)cc1
EC50 [1]: 0.17 µM
IC50 [2]: 7.9 µM
IC50 [3]: 10 µM

CN(C)CCNc1c2cc(NC(=O)CCN3CCCC3)ccc2nc2ccc(NC(=O)CCN3CCCC3)cc12
EC50 [1]: 0.57 µM
IC50 [2]: 11 µM
IC50 [3]: > 25 µM

COc1ccc(Nc2c3cc(NC(=O)CCN4CCCC4)ccc3nc3ccc(NC(=O)CCN4CCCC4)cc23)cc1
EC50 [1]: 0.46 µM
IC50 [2]: 10 µM
IC50 [3]: 12.6 µM

O=C(CCN1CCCC1)Nc1ccc2nc3ccc(NC(=O)CCN4CCCC4)cc3c(Nc3ccccc3)c2c1
EC50 [1]: 1.29 µM
IC50 [2]: 2.6 µM
IC50 [3]: 12.5 µM

CSc1cccc(Nc2c3ccc(NC(=O)CCN4CCCC4)cc3nc3cc(NC(=O)CCN4CCCC4)ccc23)c1
EC50 [1]: 0.1 µM
IC50 [2]: 2.8 µM
IC50 [3]: 1.3 µM

O=C(CCN1CCCC1)Nc1ccc2c(NC3CCCCC3)c3ccc(NC(=O)CCN4CCCC4)cc3nc2c1
EC50 [1]: 0.09 µM
IC50 [2]: 12.5 µM
IC50 [3]: 2.5 µM

COCCNc1c2ccc(NC(=O)CCN3CCCC3)cc2nc2cc(NC(=O)CCN3CCCC3)ccc12
EC50 [1]: 0.14 µM
IC50 [2]: 10 µM
IC50 [3]: 10 µM

O=C(CCN1CCCC1)Nc1ccc2cc3ccc(NC(=O)CCN4CCCC4)cc3nc2c1
Ka (Nucleic Acid): 1100000 M⁻¹
EC50 [1]: 5.2 µM
IC50 [2]: 2.6 µM
Ka (Homo sapiens [4]): 1300000 M⁻¹

CN(C)c1cccc(Nc2c3cc(NC(=O)CCN4CCCC4)ccc3nc3ccc(NC(=O)CCN4CCCC4)cc23)c1
EC50 [1]: 0.6 µM
IC50 [2]: 3.2 µM
IC50 [3]: 12.6 µM

CN(C)CCNc1c2ccc(NC(=O)CCN3CCCC3)cc2nc2cc(NC(=O)CCN3CCCC3)ccc12
Ka (Nucleic Acid): 4900000 M⁻¹
EC50 [1]: 0.018 µM
IC50 [2]: > 25 µM
IC50 [3]: > 25 µM
Ka (Homo sapiens [4]): 57000000 M⁻¹

Nc1cccc(Nc2c3cc(NC(=O)CCN4CCCC4)ccc3nc3ccc(NC(=O)CCN4CCCC4)cc23)c1
EC50 [1]: 1.09 µM
IC50 [2]: 6.3 µM
IC50 [3]: > 25 µM

CC(=O)c1ccc(Nc2c3ccc(NC(=O)CCN4CCCC4)cc3nc3cc(NC(=O)CCN4CCCC4)ccc23)cc1
EC50 [1]: 0.04 µM
IC50 [2]: 3.2 µM
IC50 [3]: 2.2 µM

O=C(CCN1CCCC1)Nc1ccc2c(NC3CCCCC3)c3cc(NC(=O)CCN4CCCC4)ccc3nc2c1
EC50 [1]: 0.21 µM
IC50 [2]: 10 µM
IC50 [3]: 14 µM

CC(=O)Nc1cccc(Nc2c3ccc(NC(=O)CCN4CCCC4)cc3nc3cc(NC(=O)CCN4CCCC4)ccc23)c1
EC50 [1]: 0.1 µM
IC50 [2]: > 25 µM
IC50 [3]: > 25 µM

O=C(CCN1CCCC1)Nc1ccc2c(Nc3ccccc3)c3cc(NC(=O)CCN4CCCC4)ccc3nc2c1
EC50 [1]: 1.33 µM
IC50 [2]: 5.6 µM
IC50 [3]: 14 µM

Nc1ccccc1Nc1c2ccc(NC(=O)CCN3CCCC3)cc2nc2cc(NC(=O)CCN3CCCC3)ccc12
EC50 [1]: 0.02 µM
IC50 [2]: 11 µM
IC50 [3]: 7.1 µM

O=C(CCN1CCCC1)Nc1ccc2c(NCc3cccnc3)c3ccc(NC(=O)CCN4CCCC4)cc3nc2c1
EC50 [1]: 0.066 µM
IC50 [2]: > 25 µM
IC50 [3]: > 25 µM

Nc1cccc(Nc2c3ccc(NC(=O)CCN4CCCC4)cc3nc3cc(NC(=O)CCN4CCCC4)ccc23)c1
EC50 [1]: 0.06 µM
IC50 [2]: 12.6 µM
IC50 [3]: 12.6 µM

Nc1ccc(Nc2c3cc(NC(=O)CCN4CCCC4)ccc3nc3ccc(NC(=O)CCN4CCCC4)cc23)cc1
EC50 [1]: 0.2 µM
IC50 [2]: > 25 µM
IC50 [3]: > 25 µM

Nc1ccccc1Nc1c2cc(NC(=O)CCN3CCCC3)ccc2nc2ccc(NC(=O)CCN3CCCC3)cc12
EC50 [1]: 0.17 µM
IC50 [2]: 17.8 µM
IC50 [3]: > 25 µM

O=C(CCN1CCCC1)Nc1ccc2nc3ccc(NC(=O)CCN4CCCC4)cc3c(Nc3ccccc3O)c2c1
EC50 [1]: 1.03 µM
IC50 [2]: 10 µM
IC50 [3]: > 25 µM

CN(C)c1ccc(Nc2c3ccc(NC(=O)CCN4CCCC4)cc3nc3cc(NC(=O)CCN4CCCC4)ccc23)cc1
EC50 [1]: 0.115 µM
IC50 [2]: 10 µM
IC50 [3]: 15.8 µM
Ka (Homo sapiens [4]): 16000000 M⁻¹
Ka (Homo sapiens [5]): 400000 M⁻¹

CN1CCCC1CCNc1c2ccc(NC(=O)CCN3CCCC3)cc2nc2cc(NC(=O)CCN3CCCC3)ccc12 (stereo unspecified)
EC50 [1]: 0.018 µM
IC50 [2]: > 25 µM
IC50 [3]: 25 µM

O=C(CCN1CCCC1)Nc1ccc2c(Nc3ccc(F)cc3)c3ccc(NC(=O)CCN4CCCC4)cc3nc2c1
EC50 [1]: 0.07 µM
IC50 [2]: 3.2 µM
IC50 [3]: 0.5 µM

COc1cccc(Nc2c3cc(NC(=O)CCN4CCCC4)ccc3nc3ccc(NC(=O)CCN4CCCC4)cc23)c1
EC50 [1]: 2.73 µM
IC50 [2]: 2.5 µM
IC50 [3]: 10 µM

CN(C)CCNc1c2ccc(NC(=O)CCN3CCCC3)cc2nc2ccc(NC(=O)CCN3CCCC3)cc12
EC50 [1]: 0.27 µM
IC50 [2]: > 25 µM
IC50 [3]: > 25 µM

CN(C)c1ccc(Nc2c3cc(NC(=O)CCN4CCCC4)ccc3nc3ccc(NC(=O)CCN4CCCC4)cc23)cc1
EC50 [1]: 0.5 µM
IC50 [2]: 19 µM
IC50 [3]: > 25 µM

Nc1cccc(Nc2c3ccc(NC(=O)CCN4CCCC4)cc3nc3ccc(NC(=O)CCN4CCCC4)cc23)c1
EC50 [1]: 0.21 µM
IC50 [2]: 15.8 µM
IC50 [3]: > 25 µM

O=C(CCN1CCCC1)Nc1ccc2c(NC3CC3)c3ccc(NC(=O)CCN4CCCC4)cc3nc2c1
EC50 [1]: 0.05 µM
IC50 [2]: 19 µM
IC50 [3]: > 25 µM

CSc1ccccc1Nc1c2ccc(NC(=O)CCN3CCCC3)cc2nc2cc(NC(=O)CCN3CCCC3)ccc12
EC50 [1]: 0.15 µM
IC50 [2]: 0.1 µM
IC50 [3]: 2.5 µM

CN(C)CCCNc1c2ccc(NC(=O)CCN3CCCC3)cc2nc2ccc(NC(=O)CCN3CCCC3)cc12
EC50 [1]: 0.08 µM
IC50 [2]: > 25 µM
IC50 [3]: > 25 µM

O=C(CCN1CCCC1)Nc1ccc2c(NC3CCCCCC3)c3ccc(NC(=O)CCN4CCCC4)cc3nc2c1
EC50 [1]: 0.21 µM
IC50 [2]: 3.2 µM
IC50 [3]: 3.2 µM

Nc1ccccc1Nc1c2ccc(NC(=O)CCN3CCCC3)cc2nc2ccc(NC(=O)CCN3CCCC3)cc12
EC50 [1]: 0.11 µM
IC50 [2]: 15.8 µM
IC50 [3]: > 25 µM

Nc1ccc(Nc2c3ccc(NC(=O)CCN4CCCC4)cc3nc3ccc(NC(=O)CCN4CCCC4)cc23)cc1
EC50 [1]: 0.08 µM
IC50 [2]: > 25 µM
IC50 [3]: > 25 µM

CN(C)CCCNc1c2ccc(NC(=O)CCN3CCCC3)cc2nc2cc(NC(=O)CCN3CCCC3)ccc12
EC50 [1]: 0.06 µM
IC50 [2]: > 25 µM
IC50 [3]: > 25 µM

Nc1ccc(Nc2c3ccc(NC(=O)CCN4CCCC4)cc3nc3cc(NC(=O)CCN4CCCC4)ccc23)cc1
Ka (Nucleic Acid): 500000 M⁻¹
EC50 [1]: 0.074 µM
IC50 [2]: 25 µM
IC50 [3]: 25 µM
Ka (Homo sapiens [4]): 16000000 M⁻¹

O=C(CCN1CCCC1)Nc1ccc2c(NCCN3CCCCC3)c3ccc(NC(=O)CCN4CCCC4)cc3nc2c1
EC50 [1]: 0.05 µM
IC50 [2]: 12.6 µM
IC50 [3]: 11.2 µM

CN(C)c1cccc(Nc2c3ccc(NC(=O)CCN4CCCC4)cc3nc3cc(NC(=O)CCN4CCCC4)ccc23)c1
EC50 [1]: 0.1 µM
IC50 [2]: 7.9 µM
IC50 [3]: 2 µM

From ChEMBL document CHEMBL1145123, “Trisubstituted acridine derivatives as potent and selective telomerase inhibitors” (J Med Chem, 2003)
